For 10 substances, Activity, inhibition and IC50 results are on record in ChEMBL document CHEMBL4270511, “Rational design and screening of peptide-based inhibitors of heat shock factor 1 (HSF1)” (Bioorg Med Chem, 2018).

Calls of active or inactive are those of the source. The calls are words filed in the database; no cut-off is given here.

In one assay the test system is DNA. Put plainly: Binding affinity to 5-fluorescein labeled HSE DNA (unknown origin) after 15 mins to 24 hrs by fluorescence polarization method. The class given is nucleic-acid assay. Put shortly:
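Tracer-binding control: peptides serially diluted from 400 μM, incubated with 15 nM 5-fluorescein HSE tracer alone (no protein) for 15 min, 1 h, 3 h and 24 h. Read by FP at excitation 485 nm and emission 530 nm, with 15-min mP values plotted. Buffer was 25 mM HEPES, 75 mM NaCl, pH 7.5, 10 mM MgCl₂, 0.01% Triton-X. Triplicates.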
(In general: Polarisation of emitted light reports the rotation of a fluorescent probe.)

The target of assay [1] is T1, Heat shock factor protein 1 (Homo sapiens) (UniProt Q00613).
T1 sequence (whole entry): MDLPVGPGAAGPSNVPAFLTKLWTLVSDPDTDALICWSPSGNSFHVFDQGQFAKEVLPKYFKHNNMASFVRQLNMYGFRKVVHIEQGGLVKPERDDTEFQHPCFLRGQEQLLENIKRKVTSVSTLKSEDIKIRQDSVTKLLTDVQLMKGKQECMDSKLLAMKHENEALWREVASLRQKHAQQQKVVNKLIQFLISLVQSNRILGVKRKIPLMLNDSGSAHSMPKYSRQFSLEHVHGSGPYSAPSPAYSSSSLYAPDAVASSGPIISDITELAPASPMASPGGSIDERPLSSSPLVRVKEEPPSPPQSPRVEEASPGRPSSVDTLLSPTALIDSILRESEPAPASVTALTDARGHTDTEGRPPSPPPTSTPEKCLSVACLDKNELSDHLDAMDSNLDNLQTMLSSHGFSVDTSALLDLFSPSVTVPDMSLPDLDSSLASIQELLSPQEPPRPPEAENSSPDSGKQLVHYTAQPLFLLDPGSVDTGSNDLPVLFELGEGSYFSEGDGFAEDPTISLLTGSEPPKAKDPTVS
Put plainly: Inhibition of recombinant human HSF1 expressed in Escherichia coli BL21 (DE3) assessed as reduction in HSF1 trimer-5-fluorescein labeled HSE interaction at 400 uM preincubated for 1 hr followed by DNA tracer addition and measured after 15 mins by competitive fluorescence polarization assay. The method in brief: (§1)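 His-HSF1 trimer, expressed in BL21 E. coli and isolated by SEC, was shaken with peptide in DMSO for 1 h at room temperature. 5-fluorescein HSE tracer was then added to give final 250 nM trimer, 15 nM tracer and 5% DMSO, followed by 15 min shaking. FP read at 485/530 nm. Single-point final peptide level 400 μM, scored as % inhibition relative to DMSO and tracer-only signals. Dose-response used serial dilutions from 800 μM, with nonlinear-regression IC₅₀ fitting. Duplicates.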

Assay [2] addresses T1, Heat shock factor protein 1 (Homo sapiens). Put plainly: (§2) Inhibition of recombinant human HSF1 expressed in Escherichia coli BL21 (DE3) assessed as reduction in HSF1 trimer-5-fluorescein labeled HSE interaction preincubated for 1 hr followed by DNA tracer addition and measured after 15 mins by competitive fluorescence polarization assay. The method in brief:
as §1

Assay [3] deals with T2, Heat shock factor protein 1 (Homo sapiens, UniProt Q00613).
T2 sequence (Q00613 whole entry): T1 sequence (whole entry)
The assay is described as §2. The method in brief:
as §1

In assay [4] the target is T1, Heat shock factor protein 1 (Homo sapiens). The assay can be described thus: (§3) Inhibition of recombinant human HSF1 expressed in Escherichia coli BL21 (DE3) assessed as reduction in HSF1 trimer-5-fluorescein labeled HSE interaction preincubated of protein with DNA tracer up to 24 hrs followed by compound addition and measured after 15 mins by fluorescence polarization assay. To be noted: in the assay text read “measured after 1 hr” for “measured after 15 mins”. Put shortly: (§4)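 Peptide added to a pre-formed complex of HSF1 trimer (250 nM) and 5-fluorescein HSE tracer (15 nM), then co-incubated a further 1 h before FP reading at 485/530 nm. Buffer was 25 mM HEPES, 75 mM NaCl, pH 7.5, 10 mM MgCl₂, 0.01% Triton-X. IC₅₀ from nonlinear regression; duplicate experiments.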

Assay [5] deals with T2, Heat shock factor protein 1. The assay is described as §3. Conditions: in the assay text read “measured after 1 hr” for “measured after 15 mins”. Put shortly:
as §4

Assay [6] has as its target T1, Heat shock factor protein 1 (Homo sapiens). Put plainly: Disruption of full length human HSF1 trimer structure at 20 uM after 30 mins by size-exclusion chromatographic method. The method in brief: (§5)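 SEC-purified full-length human HSF1 trimer (2 μM) incubated with 20 μM peptide (10-fold molar excess) or DMSO (2% v/v) at 4 °C for 30 min. Samples then run on Sephacryl S-400 SEC, and collected fractions analysed by immunoblot to follow oligomeric state.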

For assay [7] the target is unchanged. The assay can be described thus: Disruption of full length human HSF1 trimer structure at 20 uM after 30 mins by SDS-PAGE analysis.
Assay [8] has the same target. Put plainly: Disruption of full length human HSF1 trimer structure at 20 uM after 30 mins by Western blot analysis. The method in brief:
as §5
(In general: A western blot detects proteins with antibodies after separation by electrophoresis.)

On to Ac-LAMKHENEALWREVASLRQKHAQQQKVVNKL-NH2, for which the outcome in the assay with DNA was Active. Regarding Ac-IKIRQDSVTKLLTDVQLMKGKQECMDSK-NH2, the inhibition – broadly, how much of the control response was suppressed – in assay [1] was over 100%. Take Ac-HLDAMDSNLDNLQTMLSSHGFSVDTSALLD-NH2: the inhibition in assay [1] was 64%; in assay [2] it was “Dose-dependent effect”. The IC50 (commonly the concentration at which inhibition is half-maximal) in assay [3] was 150 µM.

Take Ac-DKNELSDHLDAMDSNL-NH2: the inhibition in [1] was 91%; in assay [2], “Dose-dependent effect”; in [4] it was “Dose-dependent effect”. Further, the figures for the IC50 in assay [3] and in assay [5] were 13 µM and 14 µM, respectively. The outcome in assay [6], in assay [7] and in assay [8] was inactive.

On to Ac-RQKHAQQQKVVNKL-NH2, for which the inhibition in assay [1] turned out to be 22%. Same read-out and setting: the same measure for Ac-LAMKHENEAL-NH2: 8.2%. On the same count and under the same terms, the same measure for Ac-DKNELSDHL-NH2: 0.4%; for Ac-DAMDSNL-NH2: 21%; for Ac-DVQLMKGKQECMDSKLLAMKHENEALWREV-NH2: 8.1%. With Ac-WREVASL-NH2, in assay [1], the inhibition was determined as 27%.
